A value given as a limit tells only on which side of the number the result lay.

Assay [1] is filed under the species Homo sapiens. Briefly: Selectivity ratio of Ki for human kappa opioid receptor to Ki for human mu opioid receptor.
A further assay addresses Mu-type opioid receptor (Homo sapiens, UniProt P35372). Briefly: Displacement of [3H]DAMGO from human mu opioid receptor expressed in CHO cells. It counts as cell-based. (In general: In a radioligand displacement assay an active substance lowers the binding of a labelled ligand.)
In assay [2] the target is Delta-type opioid receptor (Homo sapiens, UniProt P41143). The assay can be described thus: Displacement of [3H]naltrindole from human delta opioid receptor expressed in CHO cells. The assay is classed as cell-based. The essentials:
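CHO cells stably expressing a single human opioid receptor were grown in DMEM with 10% FBS and penicillin/streptomycin at 37 °C in 5% CO2. Their membranes were incubated with radioligand and 12 concentrations of test compound at 25 °C in 50 mM Tris-HCl, pH 7.5.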

The target of assay [3] is Kappa-type opioid receptor (Homo sapiens, UniProt P41145). Briefly: Displacement of [3H]U69593 from human kappa opioid receptor expressed in CHO cells. The assay is classed as cell-based.
The species entered for assay [4] is Homo sapiens. Briefly: Selectivity ratio of Ki for human delta opioid receptor to Ki for human mu opioid receptor.

Sequence of Delta-type opioid receptor (P41143 whole entry): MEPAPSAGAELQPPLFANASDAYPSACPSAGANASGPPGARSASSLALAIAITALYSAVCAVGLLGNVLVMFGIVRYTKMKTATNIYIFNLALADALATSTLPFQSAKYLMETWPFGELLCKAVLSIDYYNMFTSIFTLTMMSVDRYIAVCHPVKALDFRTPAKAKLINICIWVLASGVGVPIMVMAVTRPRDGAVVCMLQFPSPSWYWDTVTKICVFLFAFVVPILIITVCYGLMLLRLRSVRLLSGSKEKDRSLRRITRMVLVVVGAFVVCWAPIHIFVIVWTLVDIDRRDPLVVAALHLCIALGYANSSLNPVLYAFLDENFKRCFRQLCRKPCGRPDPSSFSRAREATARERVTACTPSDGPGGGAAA
Sequence of Kappa-type opioid receptor (P41145 whole entry): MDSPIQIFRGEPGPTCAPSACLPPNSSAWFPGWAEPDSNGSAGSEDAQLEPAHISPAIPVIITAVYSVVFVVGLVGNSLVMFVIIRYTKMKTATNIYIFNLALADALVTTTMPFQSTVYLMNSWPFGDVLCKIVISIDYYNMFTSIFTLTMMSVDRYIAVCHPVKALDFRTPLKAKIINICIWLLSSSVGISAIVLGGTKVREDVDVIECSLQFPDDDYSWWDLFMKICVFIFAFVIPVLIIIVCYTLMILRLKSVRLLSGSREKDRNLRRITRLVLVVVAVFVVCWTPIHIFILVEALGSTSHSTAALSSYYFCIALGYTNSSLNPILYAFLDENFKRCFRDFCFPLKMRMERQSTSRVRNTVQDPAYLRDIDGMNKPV
Sequence of Mu-type opioid receptor (P35372 whole entry): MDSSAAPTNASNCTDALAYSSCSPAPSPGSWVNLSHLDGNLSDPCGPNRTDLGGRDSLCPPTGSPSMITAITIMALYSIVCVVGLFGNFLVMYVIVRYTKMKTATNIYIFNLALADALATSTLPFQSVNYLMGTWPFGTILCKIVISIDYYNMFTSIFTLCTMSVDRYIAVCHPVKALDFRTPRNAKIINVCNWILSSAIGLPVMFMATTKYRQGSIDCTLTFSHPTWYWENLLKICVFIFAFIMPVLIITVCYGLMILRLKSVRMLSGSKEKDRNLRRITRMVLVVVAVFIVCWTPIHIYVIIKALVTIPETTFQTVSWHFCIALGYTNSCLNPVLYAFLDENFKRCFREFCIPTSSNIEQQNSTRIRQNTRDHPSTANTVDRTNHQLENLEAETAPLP

For orientation: Ki means the equilibrium dissociation constant of an inhibitor or competing ligand from its target. `CN1CC[C@]23CCCC[C@H]2[C@H]1Cc1ccc(OC(=O)Nc2ccc(I)cc2)cc13`: the Ratio Ki in the assay listed under Homo sapiens [1] came out at 15; in the assay listed under Homo sapiens [4] it was 4. For the same molecule, the Ki amounted to 0.34 nM at Mu-type opioid receptor, 160 nM in assay [2] and 5.2 nM in assay [3].

For `Oc1cc2c(cc1C(O)CCCCC(O)c1cc3c(cc1O)[C@@]14CCCC[C@H]1[C@@H](C3)N(CC1CCC1)CC4)C[C@@H]1[C@@H]3CCCC[C@]23CCN1CC1CCC1` (mixture of isomers), the Ratio Ki in the assay listed under Homo sapiens [1] came to 1; in the assay filed under Homo sapiens [4], 24. Further, the Ki at Mu-type opioid receptor is 74 nM; in assay [2], 1600 nM; in assay [3], 67 nM.

Regarding `O=C(CCCCC(=O)NCc1cc2c(cc1O)[C@@]13CCCC[C@H]1[C@@H](C2)N(CC1CCC1)CC3)NCc1cc2c(cc1O)[C@@]13CCCC[C@H]1[C@@H](C2)N(CC1CCC1)CC3`, the Ratio Ki in the assay listed under Homo sapiens [1] amounted to 1; in the assay filed under Homo sapiens [4], 21. The Ki was 36 nM at Mu-type opioid receptor and 30 nM in assay [3].

On to `Oc1cc2c(cc1CNCCCCCCCCNCc1cc3c(cc1O)[C@@]14CCCC[C@H]1[C@@H](C3)N(CC1CCC1)CC4)C[C@@H]1[C@@H]3CCCC[C@]23CCN1CC1CCC1`, for which the results for the Ratio Ki in the assay listed under Homo sapiens [1] and in the assay filed under Homo sapiens [4] were 2 and 42, respectively. Besides, the Ki is 24 nM at Mu-type opioid receptor, 1000 nM in assay [2] and 40 nM in assay [3].

Turning to `COc1ccc(Nc2ccc3c(c2)[C@@]24CCCC[C@H]2[C@@H](C3)N(CC2CC2)CC4)cc1`, the Ratio Ki worked out at 1 in the assay filed under Homo sapiens [1] and 65 in the assay listed under Homo sapiens [4]. Besides, the Ki at Mu-type opioid receptor was determined as 0.026 nM; in assay [2], 1.7 nM; in assay [3] it was 0.03 nM.

As for `COc1ccc(CNc2ccc3c(c2)[C@@]24CCCC[C@H]2[C@@H](C3)N(CC2CC2)CC4)cc1`, the Ratio Ki in the assay filed under Homo sapiens [1] was found to be 2; in the assay listed under Homo sapiens [4], 65. For the same molecule, the Ki on Mu-type opioid receptor came to 0.31 nM; in assay [2], 20 nM; in assay [3], 0.51 nM.

For the molecule `Oc1cc2c(cc1CNCCCCNCc1cc3c(cc1O)[C@@]14CCCC[C@H]1[C@@H](C3)N(CC1CCC1)CC4)C[C@@H]1[C@@H]3CCCC[C@]23CCN1CC1CCC1`, the values for the Ratio Ki in the assay filed under Homo sapiens [1] and in the assay listed under Homo sapiens [4] were 0.7 and 28, respectively. For the same molecule, the values for the Ki (on Mu-type opioid receptor; in assay [2]; in assay [3]) were 6.8 nM, 190 nM and 4.9 nM, respectively.

Regarding `c1ccc(Nc2ccc3c(c2)[C@@]24CCCC[C@H]2[C@@H](C3)N(CC2CC2)CC4)cc1`, the figures for the Ratio Ki in the assay listed under Homo sapiens [1] and in the assay listed under Homo sapiens [4] were 0.5 and 68, respectively. In addition, the Ki at Mu-type opioid receptor turned out to be 0.08 nM; in assay [2], 5.4 nM; in assay [3] it was 0.047 nM.

`COc1ccc(Nc2ccc3c(c2)[C@@]24CCCC[C@H]2[C@@H](C3)N(CC2CCC2)CC4)cc1`: the Ratio Ki in the assay listed under Homo sapiens [1] stood at 1; in the assay filed under Homo sapiens [4] it was 3. In addition, the Ki on Mu-type opioid receptor amounted to 0.61 nM; in assay [2], 19 nM; in assay [3], 0.59 nM.

In the case of `CCCNCc1cc2c(cc1O)[C@@]13CCCC[C@H]1[C@@H](C2)N(CC1CCC1)CC3`, in the assay listed under Homo sapiens [1], the Ratio Ki came to 1. The results for the inhibitory constant (Ki) (on Mu-type opioid receptor; in assay [2]; in assay [3]) were 330 nM, > 10000 nM and 350 nM, respectively.

In the case of `O=C(Nc1ccc(I)cc1)Nc1ccc2c(c1)[C@@]13CCCC[C@H]1[C@@H](C2)N(CC1CCC1)CC3`, the values for the Ratio Ki in the assay listed under Homo sapiens [1] and in the assay filed under Homo sapiens [4] were 0.5 and 4, respectively. In addition, the Ki at Mu-type opioid receptor was 24 nM; in assay [2] it was 250 nM; in assay [3], 28 nM.

Turning to `NCc1cc2c(cc1O)[C@@]13CCCC[C@H]1[C@@H](C2)N(CC1CCC1)CC3`, in the assay filed under Homo sapiens [1], the Ratio Ki was 0.5. The Ki is 290 nM on Mu-type opioid receptor, > 10000 nM in assay [2] and 140 nM in assay [3].

Consider `OCCCCCCCCCCC(O)c1cc2c(cc1O)[C@@]13CCCC[C@H]1[C@@H](C2)N(CC1CCC1)CC3` (mixture of isomers), for which the results for the Ratio Ki in the assay filed under Homo sapiens [1] and in the assay listed under Homo sapiens [4] were 1 and 23, respectively. For the same molecule, the Ki on Mu-type opioid receptor was determined as 36 nM; in assay [2], 610 nM; in assay [3], 26 nM.

For `c1ccc(CNc2ccc3c(c2)[C@@]24CCCC[C@H]2[C@@H](C3)N(CC2CCC2)CC4)cc1`, the results for the Ratio Ki in the assay filed under Homo sapiens [1] and in the assay listed under Homo sapiens [4] were 1.6 and 76, respectively. The Ki on Mu-type opioid receptor was 1.7 nM; in assay [2] it was 130 nM; in assay [3] it was 2.8 nM.

In the case of `c1ccc(CNc2ccc3c(c2)[C@@]24CCCC[C@H]2[C@@H](C3)N(CC2CC2)CC4)cc1`, the Ratio Ki in the assay listed under Homo sapiens [1] turned out to be 1.4; in the assay filed under Homo sapiens [4] it was 112. The Ki on Mu-type opioid receptor was found to be 0.26 nM; in assay [2], 29 nM; in assay [3], 0.34 nM.

Take `O/N=C\c1cc2c(cc1O)[C@@]13CCCC[C@H]1[C@@H](C2)N(CC1CCC1)CC3`: the Ratio Ki in the assay listed under Homo sapiens [1] came to 0.16; in the assay filed under Homo sapiens [4], 47.

As to `CCN(CCCCN(CC)Cc1cc2c(cc1O)[C@@]13CCCC[C@H]1[C@@H](C2)N(CC1CCC1)CC3)Cc1cc2c(cc1O)[C@@]13CCCC[C@H]1[C@@H](C2)N(CC1CCC1)CC3`, the values for the Ratio Ki in the assay listed under Homo sapiens [1] and in the assay filed under Homo sapiens [4] were 0.3 and 7, respectively. The Ki was found to be 160 nM on Mu-type opioid receptor, 1100 nM in assay [2] and 44 nM in assay [3].

Take `COc1ccc(CN(Cc2ccc(OC)cc2)c2ccc3c(c2)[C@@]24CCCC[C@H]2[C@@H](C3)N(CC2CC2)CC4)cc1`: the Ratio Ki was 2 in the assay listed under Homo sapiens [1] and 48 in the assay filed under Homo sapiens [4]. In addition, the values for the Ki (at Mu-type opioid receptor; in assay [2]; in assay [3]) were 2.5 nM, 120 nM and 3.9 nM, respectively.

Take `Ic1ccc(CNc2ccc3c(c2)[C@@]24CCCC[C@H]2[C@@H](C3)N(CC2CCC2)CC4)cc1`: the figures for the Ratio Ki in the assay filed under Homo sapiens [1] and in the assay listed under Homo sapiens [4] were 1.1 and 35, respectively. Moreover, the Ki on Mu-type opioid receptor was 5.4 nM; in assay [2], 190 nM; in assay [3], 5.8 nM.

As for `CN1CC[C@]23CCCC[C@H]2[C@H]1Cc1ccc(NC(=O)Nc2ccc(I)cc2)cc13`, the Ratio Ki in the assay listed under Homo sapiens [1] is 16; in the assay listed under Homo sapiens [4] it was 18. Also, the Ki came out at 17 nM at Mu-type opioid receptor, 300 nM in assay [2] and 280 nM in assay [3].

Turning to `CCC(O)c1cc2c(cc1O)[C@@]13CCCC[C@H]1[C@@H](C2)N(CC1CCC1)CC3` (mixture of isomers), the Ratio Ki in the assay filed under Homo sapiens [1] was found to be 0.3. The results for the inhibitory constant (Ki) (on Mu-type opioid receptor; in assay [2]; in assay [3]) were 180 nM, > 10000 nM and 72 nM, respectively.

`Ic1ccc(CN(Cc2ccc(I)cc2)c2ccc3c(c2)[C@@]24CCCC[C@H]2[C@@H](C3)N(CC2CCC2)CC4)cc1`: the Ratio Ki in the assay listed under Homo sapiens [1] stood at 1; in the assay listed under Homo sapiens [4], 60. Moreover, the Ki on Mu-type opioid receptor turned out to be 16 nM; in assay [2] it was 960 nM; in assay [3], 16 nM.

Take `Oc1cc2c(cc1C(O)CCCCCCCCCCC(O)c1cc3c(cc1O)[C@@]14CCCC[C@H]1[C@@H](C3)N(CC1CCC1)CC4)C[C@@H]1[C@@H]3CCCC[C@]23CCN1CC1CCC1` (mixture of isomers): the Ratio Ki came out at 1 in the assay filed under Homo sapiens [1] and 24 in the assay listed under Homo sapiens [4]. Also, the figures for the Ki (at Mu-type opioid receptor; in assay [2]; in assay [3]) were 35 nM, 730 nM and 31 nM, respectively.

As to `CN1CC[C@]23CCCC[C@H]2[C@H]1Cc1cc2c(cc13)OCN(Cc1ccccc1)C2`, the Ratio Ki in the assay listed under Homo sapiens [1] amounted to 3. Besides, the values for the inhibition constant Ki (at Mu-type opioid receptor; in assay [2]; in assay [3]) were 110 nM, > 10000 nM and 310 nM, respectively.

As for `O=C(Nc1ccccc1)Nc1ccc2c(c1)[C@@]13CCCC[C@H]1[C@@H](C2)N(CC1CC1)CC3`, the Ratio Ki in the assay listed under Homo sapiens [1] was found to be 0.5; in the assay listed under Homo sapiens [4] it was 4. For the same molecule, the Ki on Mu-type opioid receptor worked out at 3.9 nM; in assay [2] it was 16 nM; in assay [3], 1.6 nM.

As for `O=C(Nc1ccc(I)cc1)Nc1ccc2c(c1)[C@@]13CCCC[C@H]1[C@@H](C2)N(CC1CC1)CC3`, the Ratio Ki in the assay listed under Homo sapiens [1] came to 0.5; in the assay filed under Homo sapiens [4] it was 4. The Ki on Mu-type opioid receptor stood at 23 nM; in assay [2], 94 nM; in assay [3] it was 12 nM.

In the case of `CCN(CCCCCCN(CC)Cc1cc2c(cc1O)[C@@]13CCCC[C@H]1[C@@H](C2)N(CC1CCC1)CC3)Cc1cc2c(cc1O)[C@@]13CCCC[C@H]1[C@@H](C2)N(CC1CCC1)CC3`, the Ratio Ki in the assay listed under Homo sapiens [1] was determined as 1; in the assay listed under Homo sapiens [4], 13. Besides, the results for the Ki (on Mu-type opioid receptor; in assay [2]; in assay [3]) were 64 nM, 710 nM and 54 nM, respectively.

On to `CN1CC[C@]23CCCC[C@H]2[C@H]1Cc1ccc(NC(=O)Nc2ccccc2)cc13`, for which the Ratio Ki in the assay filed under Homo sapiens [1] came to 31; in the assay filed under Homo sapiens [4] it was 29. Also, the Ki at Mu-type opioid receptor stood at 11 nM; in assay [2], 320 nM; in assay [3], 340 nM.

For `Oc1cc2c(cc1CNCCCCCCNCc1cc3c(cc1O)[C@@]14CCCC[C@H]1[C@@H](C3)N(CC1CCC1)CC4)C[C@@H]1[C@@H]3CCCC[C@]23CCN1CC1CCC1`, the Ratio Ki in the assay listed under Homo sapiens [1] was 0.5; in the assay listed under Homo sapiens [4] it was 12. Besides, the Ki at Mu-type opioid receptor amounted to 76 nM; in assay [2] it was 850 nM; in assay [3], 37 nM.

On to `CN1CC[C@]23CCCC[C@H]2[C@H]1Cc1cc(CNCc2ccccc2)c(O)cc13`, for which the Ratio Ki in the assay listed under Homo sapiens [1] was found to be 2. Further, the figures for the Ki (on Mu-type opioid receptor; in assay [2]; in assay [3]) were 190 nM, > 10000 nM and 380 nM, respectively.

In the case of `Ic1ccc(CNc2ccc3c(c2)[C@@]24CCCC[C@H]2[C@@H](C3)N(CC2CC2)CC4)cc1`, the Ki on Mu-type opioid receptor was found to be 0.71 nM; in assay [2] it was 34 nM; in assay [3] it was 0.79 nM.

As to `OCc1cc2c(cc1O)[C@@]13CCCC[C@H]1[C@@H](C2)N(CC1CCC1)CC3`, the Ratio Ki in the assay filed under Homo sapiens [1] came to 0.25. Besides, the Ki on Mu-type opioid receptor is 360 nM; in assay [2], > 10000 nM; in assay [3], 86 nM.

Source of the values: ChEMBL document CHEMBL1156775 (J Med Chem, 2010).
